Experimental data as given in the EternaBench riboswitch data.

System: MS2 coat protein
Assay: apparent Kd, MS2 coat protein; higher = weaker binding; RNA-MaP array; FMN 200 µM where present
Outline: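 The apparent Kd comes from binding curves fitted cluster by cluster, filtered, and summarised as a median. Those curves followed SNAP-549-labelled MS2 coat protein from 0.7 or 1.5 nM, doubling to 3 µM, on Illumina sequencing-chip clusters where stalled E. coli RNA polymerase had transcribed the designs, without and then with constant ligand. The buffer was 100 mM Tris-HCl pH 7.5, 80 mM KCl, 4 mM MgCl2, BSA, DTT, yeast tRNA and Tween-20, and green signal was normalised to red-channel RNA signal and control-cluster median Fmax.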

[1] = designed as: OFF switch for flavin mononucleotide, no ligand
[2] = ligand present: flavin mononucleotide, designed as: OFF switch for flavin mononucleotide
[3] = designed as: ON switch for flavin mononucleotide, no ligand
[4] = ligand present: flavin mononucleotide, designed as: ON switch for flavin mononucleotide

| Sequence | apparent Kd [1] | apparent Kd [2] | apparent Kd [3] | apparent Kd [4] |
| --- | --- | --- | --- | --- |
| AAAUAAAGCAGUGUGGUAAGAUCACAUGAGGAUCACCCAUGUAAGGAUAUGACGAGCAAAGCUCGUCAGAAGGUACGUCACUGC | 34 nM | 133 nM | – | – |
| CCUACGUGAGGAUAUGCAACUAACACGUUAGACAAAUAGUUGCAGAAGGCACAUGAGGAUCACCCAUGUGAACC | 29.8 nM | 34.9 nM | – | – |
| AAGUCGACGGUGAGGAUAUUGGUUGAACGACAGAUUAAGAAGGUACAUGAGGAUCACCCAUGUGGGUAACGUCG | 100 nM | 83 nM | – | – |
| UACUCAUGUGAGAAGGGACGUAUCUCCAUGAGGGCAGGGCUAUUAGGGAAGUCAGGAUAUCACAUGAGGAUCACCCAUGUGACG | 6.91 nM | 7.33 nM | – | – |
| GUCGGAAACGACAAAAGUAUGGAUCCAGAAGGCAUGACACAUGAGGAUCACCCAUGUCUAAGACAUGAGGAUAUGGAUCCAUAC | – | – | 5.24 nM | 3.67 nM |
| AACCGCGAUCGGCCUGGCACGUCGAGAAGGGUACGUGACCUGCUUUACAUGAGGAUCACCCAUGUACAGGAUAUCGAAUAGCCG | 6.2 nM | 6.68 nM | – | – |
| GGUACCAUCACAGGAUAUGCUUUCCGUUGGGAAGCAGAAGGGUGUAACAUGAGGAUCACCCAUGUGGUGCCCGGGCGUGAGCCC | – | – | 135 nM | 15.6 nM |
| UUAGACGUCGUAGGAUAUGUAGGAUAUUCCUACAUGAGGAUCACCCAUGUUGACAUGGAAGAAGGACAGAAGGACGAUGUCCAU | – | – | 307 nM | 4.91 nM |
| UCUUUCGUUGUGAGGAUAUGCCCAAAUAAAAGCGGGCAGAAGGCACAUGAGGAUCACCCAUGUCCUGCGGUUUU | 22.8 nM | 288 nM | – | – |
| GCUUUAUAGAUCCAUUUUAACAACAUGAGGAUCACCCAUGUGCAGGAUAUCGUUUGUUUUAUAUUCGAGAAGGGCAAAUUCAGC | 32.5 nM | 77.6 nM | – | – |
| AACUGACAUGAGGAUCACCCAUGUCAGGAUAUGAUAUGUAAAAAAUAAAAAAUACUUAUCAGAAGGGACAUGGA | 22.7 nM | 41.3 nM | – | – |
| AGUGUGUUAGGAUAUCGGAUAUGCUGGAGGAGGUGGAGUUACGAGAAGGAACAUGAGGAUCACCCAUGUAGGAC | 25.8 nM | 23.2 nM | – | – |
| AAUUGGAUCCAGAAGGCAUGGACGACCCGUCACAUUAACAUGAGGAUCACCCAUGUGAAAACACAUGAGGAUAUGGAUCCUAAA | – | – | 28.7 nM | 7.44 nM |
| AAGCACAGAGGAUAUACAUGGGUAAAAAAAAAAAAAAAAAAACAUGAGGAUCACCCAUGUAGAAGGCUGUGCAA | 81.6 nM | 67 nM | – | – |
| CCGUUUUGAGGAUAUCCACCCUCAUACAUGAGGAUCACCCAUGUUCACCCUUGGGUUCCCGGAGAAGGCAGUUUUC | 1120 nM | 828 nM | – | – |
| AAGGAGUUAGGAUAUGCUGCUCGUCACUUGCGUGAUGAGUAGCAGAAGGGACAUGAGGAUCACCCAUGUAAAAA | 45.3 nM | 21.2 nM | – | – |
| CCUGAGUCAGGAUAUUGUACCGGCCUGAAGCCAGACCGACCCAAGAAGGGACAUGAGGAUCACCCAUGUGAAAA | 23.1 nM | 24.7 nM | – | – |
| GCACGAAGCUAGAAGGGCGAUUUGCACAUGAGGAUCACCCAUGUCCAACGUAGGAUAUGGCUGGCGGGAACGCAAGGUGCGCGC | – | – | 330 nM | 37.3 nM |
| UGCAAAAUUGCAACAUGAGGAUCACCCAUGUCUGGGUUGGCCAAGGAUAUGCUUCUAAUCCUAGUGCAGAAGGUGGAAACUCAU | – | – | 201 nM | 530 nM |
| GUGGCUAGUGCAGGAUAUCGGCGCGUGUAGUGUCGAGAAGGGCACAUGAGGAUCACCCAUGUGAUCAAUCACUGCUAAGGCCGC | 5.12 nM | 5.38 nM | – | – |
| AAAAAACAUGAGGAUCACCCAUGUCAGGAUAUCAUAAAAAAAAAAAAAAAAAAAAAAGUGAGAAGGGACAAAAA | 91.7 nM | 71.5 nM | – | – |
| CUAAAUCAUGUAGGAUAUGCGUGGCGAAGCUAUGCAGAAGGACAUGAGGAUCACCCAUGUCUAUCCGUCUGCGUACAGACGGAA | 25.1 nM | 186 nM | – | – |
| AGCUACGUUUCGUAGCAGCUAGGUGAGGAUAUUCAAUUGUUCACAUGAGGAUCACCCAUGUAUGUGAAGAAGGCGCCUAGAAAG | – | – | 7.16 nM | 5.34 nM |
| GACGGUGAUGUAGGAUAUACGCUGGAAUACAGCGUAGAAGGACAUGAGGAUCACCCAUGUAGAGUGUCUCCAAAUAACACCGUC | 43.5 nM | 284 nM | – | – |

| Sequence | apparent Kd [1] | apparent Kd [2] | apparent Kd [3] | apparent Kd [4] |
| --- | --- | --- | --- | --- |
| GUGUAGAUAGGAUAUGCGUGAGUCUAGCGAAGCUAGAUUCUACAUGAGGAUCACCCAUGUAGAAGGGUCUACAC | 17.2 nM | 18.5 nM | – | – |
| GACCGAUAGUCAGGAUAUGCAUGGUUAGUUGAUUACAUGAGGAUCACCCAUGUAGAAGGGACUUUGGCGAAAUCCGUGAUGCGU | 44.1 nM | 115 nM | – | – |
| CUUUUGUGAGGAUAUCAGUAGUAAAUAAAUAAAAUUAAUACUGAGAAGGCACAUGAGGAUCACCCAUGUUCCUC | 33.1 nM | 162 nM | – | – |
| CUUUUGGGAGGAUAUUAGUAGUAAAUAAAUAAAAUUACUACUGAGAAGGCACAUGAGGAUCACCCAUGUUCCUC | 17.9 nM | 26.1 nM | – | – |
| CUCCGGCGUGUAGGAUAUGGAUCCGAUUAGGAUCCAGAAGGACAUGAGGAUCACCCAUGUACAUGUAAACAGUCAUCACCGGAC | 8.66 nM | 67.6 nM | – | – |
| GCCAUCGCAUGAGGAUAUGGUCAGCUUUGCUGACCAGAAGGCAUGUCAUAAGACAUGAGGAUCACCCAUGUAGUUAAGAUGGCA | – | – | 778 nM | 47.9 nM |
| AAUUUACAGGGAGGAUAUACAUGAGGAUCACCCAUGUAAUCAUAUGAUAUUUUUUUUGUAUGAGUGUAGAAGGCCCAAAUAAAA | 9.32 nM | 11.1 nM | – | – |
| AAUAUGAGCUGGUAAAUAAAACCGACAUGAGGAUCACCCAUGUAGGAUAUCAGCACGAUAAGUGCUGAGAAGGACAUCCAGCUC | 14.4 nM | 16.7 nM | – | – |
| GCAAAGCCUGACAUGAGGAUCACCCAUGUUAGAUUGUUAUGUCAGGAUAUUGUCUAGCCACUAGACAAGAAGGGAUGCUUUGCU | – | – | 384 nM | 32.9 nM |
| AUUUCGUCAGGAUAUCCUAGUAAUUGUUUCAUAUUUACAAAGGAGAAGGGACAUGAGGAUCACCCAUGUUGGUC | 64.6 nM | 116 nM | – | – |
| UUAUACGUUGAGGAUAUGCGAAUUAGUAUAGUUGCAGAAGGCGAUACAUGAGGAUCACCCAUGUUCAUGGGCAU | 127 nM | 243 nM | – | – |
| AAACAUGUCCGAGGAUAUCUGAGAUCACUUUCAAGAGAAGGCGGACAUGAGGAUCACCCAUGUCUCUCCUCAUCAACUCCAAAU | 8.01 nM | 41.9 nM | – | – |
| GGACUUCCUGAGGAUAUUGUAUCACCUGAUUGAUAAGAAGGCAGAACAUGAGGAUCACCCAUGUGGGUACUCGG | 136 nM | 125 nM | – | – |
| GAUAUGAUGUGAGGAUAUGCUGAGGAUACUUCAGCAGAAGGCACAUGAGGAUCACCCAUGUACACUUAUCAUAAAUACCAUAUC | 12.7 nM | 19 nM | – | – |
| AAGGACUGAGGAUAUGCGCGGGCAAGAUCCUCAAUCCCAAAACAUGAGGAUCACCCAUGUAGAAGGCAGAAAUA | 25.8 nM | 22.6 nM | – | – |
| AAAUCUUACGAAGGAUAUACAAACAUGAGGAUCACCCAUGUGUGUUUCGUGUUACUGAAAUUCGGGUAGAAGGUCGUAGACAUA | 27.7 nM | 19.2 nM | – | – |
| AGCUAGUCAGGAUAUACAAACAUGUCAAAAGACGUGAGGGAACAUGAGGAUCACCCAUGUAGAAGGGACUAGCA | 53.6 nM | 195 nM | – | – |
| CAGCGCUGUUGAGAGGAUAUGCGGUGAUGGACAUGAGGAUCACCCAUGUUAGCGACAGCAUUACGGUAGAAGGCUCCACAGCUGC | – | – | 22.9 nM | 13.8 nM |
| AAUUUCAGAAGAGGAUAUUGACAUGAGGAUCACCCAUGUAUUUGGGAAUGUUUACUGAAUUCUUACAAGAAGGUUUACGAACUU | 98 nM | 79.7 nM | – | – |
| GGUGCGUAUGUGAGGAUAUGCUGGUCCUUGGUUCAGCAGAAGGCACAUGAGGAUCACCCAUGUGGUGUCGUACC | 289 nM | 26.4 nM | – | – |
| ACACAGAAAGGAUAUGCAGGGAGAUAAAGCUUCUUGUUCCAACAUGAGGAUCACCCAUGUAGAAGGUUCGAAAA | 32 nM | 99.5 nM | – | – |
| ACUUCACAUGAGGAUCACCCAUGUCAGGCCGGACUAGGAUAUUAUCAUGCAGCGUGACCGUGAGAAGGAGUUGGAU | – | – | 110 nM | 114 nM |
| GUCGGAAACGACAAAAGUAGCAUAGGAGAAGGCAUGUCAAAGACAUGAGGAUCACCCAUGUAGCAUGAGGAUAUCCUAUGCUAC | – | – | 5.24 nM | 4.97 nM |
| AUAAUGUGAGGAUAUCAGUCGACUAGCUGCGGCUAGUCGACUGAGAAGGCACAUGAGGAUCACCCAUGUAGAUC | 978 nM | 47.7 nM | – | – |
